Assay results published in ChEMBL document CHEMBL6134784, “Furoxan-piplartine hybrids as effective NO donors and ROS inducers in PC3 cancer cells: design, synthesis, and biological evaluation” (RSC Med Chem, 2024).
Activity calls are given as the source filed them. The calls are words filed in the database; no cut-off is given here.

What was measured:
PC-3 [1] = experiment: Induction of apoptosis in human PC-3 cells assessed as viable cells at 0.05 uM measured after 6 hrs by Alexa Fluor 488-annexin V/propidium iodide staining based flow cytometry (reference value: 89.37%); assay type: functional; conditions: read-out: Activity
PC-3 [2] = experiment: Induction of morphological changes in human PC-3 cells assessed as reduction in cell density at 0.05 uM measured after 24 hrs in presence of antioxidant N-acetyl-L-cysteine by phase contrast microscopy; assay type: functional, cell-based
In short: (§1)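 PC3 cells were seeded at 1×10^5 per well in 6-well plates and treated after 24 h, with or without 1 mM N-acetyl-L-cysteine. The same observation field was imaged by phase contrast microscopy at 1, 2, 3, 4 and 24 h. DMSO vehicle served as control.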

PC-3 [3] = experiment: Effect on NFE2L2 gene expression in human PC-3 cells at 0.05 uM measured after 3 hrs by qPCR analysis; assay type: functional, cell-based
In short: (§2)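 Seeded 1×10^5 cells per well in 6-well plates; PC3 treated 3 h. Total RNA extracted, qPCR; each target normalized to reference gene (β-actin) by efficiency-corrected ΔΔCt (Pfaffl) against a control calibrator sample, efficiencies from amplification profiles. Mean ± SEM of four independent experiments.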

PC-3 [4] = experiment: Cell cycle arrest in human PC-3 cells assessed as down regulation of cyclin D1 expression at 0.05 uM measured after 3 hrs by Western blot analysis; assay type: functional, cell-based
In short: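 Western blot: PC3 seeded 1×10^7 per 100 mm dish, treated 3 h or 6 h, lysed in RIPA with protease/phosphatase inhibitors; 50 μg protein on 12% SDS-PAGE, PVDF transfer, 5% milk block, anti-cyclin D1 (1:1000) overnight at 4 °C, HRP anti-rabbit secondary, β-actin loading control, ECL detection and band densitometry; two independent experiments.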

PC-3 [5] = experiment: Cell cycle arrest in human PC-3 cells assessed as reduction in cell accumulation at S phase in presence of antioxidant N-acetyl-L-cysteine at 0.05 uM measured after 3 hrs by propidium iodide staining based flow cytometry; assay type: functional
In short: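 PC3 cells seeded 1×10^5 per well in 6-well plates, exposed 3 h, with or without 1 mM N-acetyl-L-cysteine pretreatment; vehicle 0.1% DMSO. Harvested with trypsin-EDTA, fixed in 75% ethanol in PBS at 4 °C for 30 min, stained 1 h with RNase (1.5 mg mL^-1) and propidium iodide (90 μg mL^-1); DNA content by flow cytometry. Phase fractions compared with control by ANOVA/Tukey.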

PC-3 [6] = experiment: Induction of apoptosis in human PC-3 cells assessed as early apoptotic cells at 0.05 uM measured after 6 hrs by Alexa Fluor 488-annexin V/propidium iodide staining based flow cytometry (reference value: 6%); assay type: functional
PC-3 [7] = experiment: Induction of morphological changes in human PC-3 cells assessed as cell rounding at 0.05 uM measured after 24 hrs by phase contrast microscopy; assay type: functional, cell-based; in short: as §1
PC-3 [8] = experiment: Cell cycle arrest in human PC-3 cells assessed as up regulation of CDKN1A gene expression at 0.05 uM measured after 3 hrs by qPCR analysis; assay type: functional, cell-based; in short: as §2
PC-3 [9] = experiment: Cell cycle arrest in human PC-3 cells assessed as down regulation of c-Myc gene expression at 0.05 uM measured after 3 hrs by qPCR analysis; assay type: functional, cell-based; in short: as §2
PC-3 [10] = experiment: Induction of apoptosis in human PC-3 cells assessed as effect on BCL2 gene expression at 0.05 uM measured after 3 hrs by qPCR analysis; assay type: functional, cell-based; in short: as §2
PC-3 [11] = experiment: Induction of morphological changes in human PC-3 cells assessed as reduction in cell density at 0.05 uM measured after 24 hrs by phase contrast microscopy; assay type: functional, cell-based; in short: as §1
PC-3 [12] = experiment: Induction of DNA damage in human PC-3 cells assessed as increase in phosphorylated gamma-H2AX expression at 0.05 uM measured after 6 hrs by DAPI staining based confocal laser scanning microscopy; assay type: functional, cell-based
In short: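 γ-H2AX immunostaining: PC3 on coverslips (1×10^5 cells), serum-starved 18 h, then treated (methods state 1 h; legend states 6 h); fixed 3.7% formaldehyde, permeabilized 0.25% Triton X-100, blocked 3% albumin, anti-phospho-H2A.X Ser139 (1:500) then Alexa Fluor 488 secondary, DAPI nuclei; confocal, 500 cells per slide, three experiments; UVC 20 min positive control.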

PC-3 [13] = experiment: Cell cycle arrest in human PC-3 cells assessed as down regulation of CCND1 gene expression at 0.05 uM measured after 3 hrs by qPCR analysis; assay type: functional, cell-based; in short: as §2
PC-3 [14] = experiment: Induction of apoptosis in human PC-3 cells assessed as necrotic cells at 0.24 uM measured after 6 hrs by Alexa Fluor 488-annexin V/propidium iodide staining based flow cytometry (reference value: 1.28%); assay type: functional
PC-3 [15] = experiment: Induction of morphological changes in human PC-3 cells assessed as cell rounding at 0.24 uM measured after 24 hrs in presence of antioxidant N-acetyl-L-cysteine by phase contrast microscopy; assay type: functional, cell-based; in short: as §1
PC-3 [16] = experiment: Induction of apoptosis in human PC-3 cells assessed as late apoptotic cells at 0.24 uM measured after 6 hrs by Alexa Fluor 488-annexin V/propidium iodide staining based flow cytometry (reference value: 3.37%); assay type: functional
PC-3 [17] = experiment: Induction of morphological changes in human PC-3 cells assessed as loss of adhesion at 0.24 uM measured after 24 hrs in presence of antioxidant N-acetyl-L-cysteine by phase contrast microscopy; assay type: functional, cell-based; in short: as §1
PC-3 [18] = experiment: Cytotoxicity against human PC-3 cells assessed as reduction in cell viability at 0.24 uM measured after 24 hrs in presence of antioxidant N-acetyl-L-cysteine by SRB assay; assay type: functional, cell-based
In short: (§3)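 SRB assay: PC3 seeded 1×10^4 per well, after 24 h exposed 24 h at 37 °C, 5% CO2 with or without 1 mM N-acetyl-L-cysteine; vehicle 0.1% DMSO. Fixed with 15% TCA at 4 °C for 1 h, dried, stained 0.4% sulforhodamine B, dye solubilized in 10 mM Tris, absorbance 540 nm; ANOVA/Tukey.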

PC-3 [19] = experiment: Induction of morphological changes in human PC-3 cells assessed as reduction in cell density at 0.24 uM measured after 24 hrs by phase contrast microscopy; assay type: functional, cell-based; in short: as §1
PC-3 [20] = experiment: Induction of apoptosis in human PC-3 cells assessed as early apoptotic cells at 0.24 uM measured after 6 hrs by Alexa Fluor 488-annexin V/propidium iodide staining based flow cytometry (reference value: 6%); assay type: functional
PC-3 [21] = experiment: Induction of apoptosis in human PC-3 cells assessed as effect on BAX gene expression at 0.24 uM measured after 3 hrs by qPCR analysis; assay type: functional, cell-based; in short: as §2
PC-3 [22] = experiment: Induction of apoptosis in human PC-3 cells assessed as effect on BCL2 gene expression at 0.24 uM measured after 3 hrs by qPCR analysis; assay type: functional, cell-based; in short: as §2
PC-3 [23] = experiment: Induction of morphological changes in human PC-3 cells assessed as loss of adhesion at 0.24 uM measured after 24 hrs by phase contrast microscopy; assay type: functional, cell-based; in short: as §1
PC-3 [24] = experiment: Induction of morphological changes in human PC-3 cells assessed as cell rounding at 0.24 uM measured after 24 hrs by phase contrast microscopy; assay type: functional, cell-based; in short: as §1
PC-3 [25] = experiment: Cell cycle arrest in human PC-3 cells assessed as down regulation of CCND1 gene expression at 0.24 uM measured after 3 hrs by qPCR analysis; assay type: functional, cell-based; in short: as §2
PC-3 [26] = experiment: Cytotoxicity against human PC-3 cells assessed as reduction in cell viability at 0.24 uM measured after 24 hrs by SRB assay; assay type: functional, cell-based; in short: as §3
PC-3 [27] = experiment: Induction of morphological changes in human PC-3 cells assessed as reduction in cell density at 0.24 uM measured after 24 hrs in presence of antioxidant N-acetyl-L-cysteine by phase contrast microscopy; assay type: functional, cell-based; in short: as §1

COc1cc(/C=C/C(=O)N2CCC=CC2=O)cc(OC)c1OCCCCCCCCCCCCOc1no[n+]([O-])c1S(=O)(=O)c1ccccc1
viability at 0.05 µM (PC-3 [1]): 12.6% | Activity (PC-3 [2]): inactive | Activity (PC-3 [3]): Active | Activity (PC-3 [4]): Active | Activity (PC-3 [5]): Active | Activity (PC-3 [6]): 6.6% | Activity (PC-3 [7]): Active | Activity (PC-3 [8]): Active | Activity (PC-3 [9]): Active | Activity (PC-3 [10]): inactive | Activity (PC-3 [11]): Active | Activity (PC-3 [12]): Active | Activity (PC-3 [13]): Active

COc1cc(/C=C/C(=O)N2CCC=CC2=O)cc(OC)c1OCCCOc1no[n+]([O-])c1S(=O)(=O)c1ccccc1
Activity (PC-3 [14]): 0.81% | Activity (PC-3 [15]): inactive | Activity (PC-3 [16]): 43.61% | Activity (PC-3 [17]): inactive | Activity (PC-3 [18]): inactive | Activity (PC-3 [19]): Active | Activity (PC-3 [20]): 9.17% | Activity (PC-3 [21]): inactive | Activity (PC-3 [22]): inactive | Activity (PC-3 [23]): Active; Partial Loss Of Adhesion Observed | Activity (PC-3 [24]): Active | Activity (PC-3 [25]): Active | Activity (PC-3 [26]): Active | Activity (PC-3 [27]): inactive
